Measurements from article PMC8103725 (FASEB BioAdvances, 2021).

Experiments:
[1] = tested on: PARD3 binding to HEG1 cytoplasmic tail; assay: PARD3 pulldown assay with HEG1 matrix; design: species or system human; details: HUVEC lysates, 35 μM compound
Outline: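 Clarified lysate (600 μg) was rotated overnight at 4°C with 20 μL neutravidin agarose carrying HEG1 wild‑type (1274–1381) or ΔYF (1274–1379) tail. Incubations contained DMSO, 35 μM test compound or 35 μM 2‑hydroxy‑1‑naphthoic acid. After three washes, bound PARD3 was detected by SDS–PAGE immunoblot with rabbit polyclonal anti‑PARD3.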

[2] = tested on: klf2a expression in arterial and venous endothelium; assay: Zebrafish klf2a reporter Tg; type: in vivo; details: 4 μM, 4 h from 26 hpf
Outline: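 Tg(klf2a:H2B‑EGFP);Tg(kdrl:mCherry) embryos were exposed to test compound dissolved in fish egg water. At 30 hpf they were paralysed with tricaine and imaged by confocal microscopy. Nuclear EGFP intensity in vasculature was measured on nuclei outlined through Z, seven nuclei per embryo. Each experiment used two treated and two control embryos; two independent experiments were analysed.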

[3] = tested on: HUVEC; assay: Genome‐wide RNA sequencing of HUVEC; type: cell-based, human; details: same conditions as HKi2, vs vehicle; data not shown
Outline: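 HUVEC (passages 4–7) were grown on fibronectin in complete EGM‑2 at 37°C, 5% CO2, then given 75 μM test compound or DMSO for 24 h. Only RNA with RIN >8 was used; 400 ng went into TruSeq stranded mRNA libraries. Libraries were sequenced on HiSeq2500 (SR100, 30 million reads), mapped to GRCh release 96 with Hisat2, and analysed for differential expression with EdgeR.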

[4] = tested on: hCMEC/D3 cells; assay: Propidium iodide staining, cell viability; type: cell-based, human; details: 50 μM, 24 h, vs vehicle
Outline: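 hCMEC/D3 cells were treated with test compound or the same DMSO concentration, then resuspended in PBS with 1% BSA and stained with propidium iodide. Samples were analysed by flow cytometry, counting PI‑positive cells as dead. Results are percentage viable cells ± SEM, n=3, one‑way ANOVA.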

[5] = tested on: hCMEC/D3 cells; assay: Western blot of pAkt‐S473 and total Akt in hCMEC/D3 cells; type: cell-based, human; details: for effect on Akt phosphorylation induced by HKi2: with HKi2 50 μM, MK‐2206 20 μM, LY294002 10 μM
Outline: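 hCMEC/D3 cells were treated with 50 μM test compound or DMSO and washed twice in ice‑cold HBSS. They were lysed in RIPA (50 mM Tris pH 7.5, 150 mM NaCl, 1% NP‑40, 0.5% deoxycholate, 0.1% SDS, 2 mM EDTA, 50 mM NaF) with protease/phosphatase inhibitors and 1 mM Na3VO4. Lysates were spun at 20,000xg for 15 min at 4°C, resolved on 4–12% gels, and immunoblotted for phospho‑Akt Ser473 (1:250) and total Akt. Data are mean ± SEM.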

[6] = molecular target: HEG1–KRIT1 interaction (EGFP‐KRIT1 FERM domain binding to HEG1 cytoplasmic tail on beads) (Homo sapiens, UniProt O00522); assay: Flow cytometry bead assay for the HEG1–KRIT1 FERM domain interaction; details: for inhibition of the HEG1–KRIT1 interaction: result in words
Sequence of HEG1–KRIT1 interaction (EGFP‐KRIT1 FERM domain binding to HEG1 cytoplasmic tail on beads) (O00522 417-736): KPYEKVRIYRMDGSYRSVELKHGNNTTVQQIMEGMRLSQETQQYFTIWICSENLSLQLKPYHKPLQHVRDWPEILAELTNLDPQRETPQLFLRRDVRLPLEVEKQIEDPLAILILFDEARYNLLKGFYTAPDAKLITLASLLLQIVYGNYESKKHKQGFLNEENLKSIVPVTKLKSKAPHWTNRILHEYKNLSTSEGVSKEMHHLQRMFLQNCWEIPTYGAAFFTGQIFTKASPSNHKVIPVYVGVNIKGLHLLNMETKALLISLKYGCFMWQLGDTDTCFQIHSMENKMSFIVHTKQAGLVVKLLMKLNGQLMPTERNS

[7] = tested on: hCMEC/D3 cells; assay: qPCR of KLF4 and KLF2 mRNA in hCMEC/D3 cells; type: cell-based, human; details: 50 μM, 4 h
Outline: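 Test compound came from a 10 mM DMSO stock, rotated 30 min at RT before use. hCMEC/D3 cells (passages 30–37, collagen‑coated, EGM‑2 MV, 37°C/5% CO2) were treated at the indicated doses (12 h dose–response) or over a time course, versus DMSO. RNA was extracted with TRIzol, and 1 µg was reverse‑transcribed with SuperScript III. qPCR used actin normalization and 2−ΔΔCT. Results are relative to vehicle ± SEM: n=3 t test, or n=4 one‑way ANOVA.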

[8] = Aqueous solubility in assay buffer; type: physicochemical; details: assay buffer conditions

SMILES: O=C(O)c1c(O)ccc2ccccc12 [Compound 9, 2‐hydroxy‐1‐naphthoic acid]
- PARD3 binding to HEG1 [1]: no effects
- nuclear EGFP (klf2a reporter) in arterial and venous endothelium [2]: no effects
- effects on HUVECs gene expression by RNA‐Seq [3]: no significant effects
- cell viability [4]: no statistical difference
- Akt phosphorylation (pAkt‐S473) ([5]; 50 μM, 4 h): did not elevate Akt activity
- inhibition of the HEG1–KRIT1 interaction [6]: does not block KRIT1 binding to HEG1
- KLF2 mRNA levels [7]: did not elevate
- KLF4 mRNA levels [7]: did not elevate

SMILES: O=Cc1cc(-c2ccccc2)ccc1O [Compound 6]
- inhibition of the HEG1–KRIT1 interaction [6]: moderate inhibition activity

SMILES: O=c1cc(N2CCOCC2)oc2c(-c3ccccc3)cccc12 [LY294002]
- effect on Akt phosphorylation induced by HKi2 [5]: prevented an increase in Akt signaling

SMILES: O=Cc1nccc2ccccc12 [Compound 8]
- inhibition of the HEG1–KRIT1 interaction [6]: no inhibition

SMILES: NC1(c2ccc(-c3nc4ccn5c(=O)[nH]nc5c4cc3-c3ccccc3)cc2)CCC1 [MK‐2206]
- effect on Akt phosphorylation induced by HKi2 [5]: prevent the increase in Akt phosphorylation

SMILES: CC(NC(=O)c1ccccc1/N=C/c1c(O)ccc2ccccc12)c1ccccc1 (centres unmarked) [HKi1, Sirtinol]
- aqueous solubility [8]: poor solubility
- IC50 ([6]; IC50, competition, 70 nM EGFP‐KRIT1 FERM domain, 150 nM HEG1 on the beads): ~10 µM
